In ChEMBL document CHEMBL1124444, “Hydroxyacetophenone-derived antagonists of the peptidoleukotrienes” (1989):

Species on record: Cavia porcellus
Assay: Percent inhibition of the leukotriene D4 (LTD4)-induced contraction of guinea pig tracheal spirals at 3.3 uM concentration
Type: functional
Details: Trachea, in the assay text read “leukotriene E4 (LTE4)” for “leukotriene D4 (LTD4)”
Outline: (§1)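 Guinea pig tracheal spirals were split into paired sections in 10 mL baths of modified Krebs at 37 °C, gassed with 95% O₂/5% CO₂, under 2 g resting tension. After 60 min equilibration (washes every 15 min), reproducible contractions to 8 nM LTD₄ or 8 nM LTE₄ were obtained. Compound was added for 10 min, then agonist challenge repeated; percent inhibition is relative to the vehicle-treated paired section.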

| SMILES | inhibition at 3.3 µM [%] |
| --- | --- |
| CCCc1c(OCc2ccc(-c3nn[nH]n3)c(Br)c2)ccc(C(C)=O)c1O | 66 |
| CCCc1c(OCc2cccc(NC(=O)CCC(=O)O)c2)ccc(C(C)=O)c1O | 62 |
| CCCc1c(OCc2ccc(-c3nn[nH]n3)cc2)ccc(C(C)=O)c1O | 76 |
| CCCc1c(OCc2ccc(C(=O)O)cc2OCCCn2cnnn2)ccc(C(C)=O)c1O | 87 |
| CCCc1c(OCc2ccc(C(=O)O)cc2OCCCC#N)ccc(C(C)=O)c1O | 78 |
| CCCc1c(OCc2ccc(C(=O)NS(C)(=O)=O)cc2OC)ccc(C(C)=O)c1O | 37 |

Species on record: Cavia porcellus
Assay: Percent inhibition of the leukotriene D4 (LTD4)-induced contraction of guinea pig tracheal spirals at 50 uM concentration
Type: functional
Details: Trachea
Outline: as §1

| SMILES | inhibition at 50 µM [%] |
| --- | --- |
| CCCCCCNC(=O)c1ccc(OCc2ccc(C(=O)O)cc2OC)c(CCC)c1O | 27 |
| CCCc1c(OCc2ccc(C(=O)O)cc2OC)ccc(C(=O)N2CCCC2)c1O | 90 |
| CCCc1c(OCc2ccc(C(=O)O)cc2OC)ccc(C(=O)c2ccccc2)c1O | 20 |
| CCCCCC(=O)c1ccc(OCc2ccc(C(=O)O)cc2OC)c(CCC)c1O | 20 |
| CCCc1ccccc1OCc1ccc(C(=O)O)cc1OC | 81 |
| CCCc1c(OCC(O)CSCC(=O)O)ccc(C(C)=O)c1O (configuration not stated) | 44 |

Species on record: Cavia porcellus
Assay: Percent inhibition of the leukotriene E4 (LTE4)-induced contraction of guinea pig tracheal spirals at 10 uM concentration; NS means data was not statistically significant
Details: Trachea

| SMILES | inhibition |
| --- | --- |
| CCCc1c(OCc2ccc(C(=O)O)cc2OC)ccc(C(=O)c2ccccc2)c1O | Not statistically significant |
| CCCc1c(NC(=O)c2ccc(C(=O)O)cc2OC)ccc(C(C)=O)c1O | Not statistically significant |
| CCCC(=O)N(Cc1ccc(C(=O)O)cc1OC)c1ccc(C(C)=O)c(O)c1 | Not statistically significant |
| CCCc1c(OCc2ccccc2-c2nn[nH]n2)ccc(C(C)=O)c1O | Not statistically significant |
| CCCc1c(N(Cc2ccc(C(=O)O)cc2OC)C(C)=O)ccc(C(C)=O)c1O | Not statistically significant |

Species on record: Cavia porcellus
Assay: Percent inhibition of the leukotriene E4 (LTE4)-induced contraction of guinea pig tracheal spirals at 10 uM concentration
Type: functional
Details: Trachea
Outline: as §1

| SMILES | inhibition at 10 µM [%] |
| --- | --- |
| CCCc1c(OCc2ccc(C(=O)O)cc2OC)ccc2c(/C=C/c3ccccc3)cc(=O)oc12 | 7 |
| COc1cc(C(=O)O)ccc1COc1ccc(C(C)=O)c(O)c1C/C=C/c1ccccc1 | 32 |
| COc1cc(C(=O)O)ccc1CN(Cc1ccccc1)c1ccc(C(C)=O)c(O)c1 | 36 |
| CCCc1c(OCc2ccc(C(=O)O)cc2OC)ccc(C(=O)NC)c1O | 50 |
| CCCc1c(NCc2ccc(C(=O)O)cc2OC)ccc(C(C)=O)c1O | 73 |
| CCCc1cc2ccccc2cc1OCc1ccc(C(=O)O)cc1OC | 51 |
| COc1cc(C(=O)O)ccc1COc1ccc(C(C)=O)c(O)c1CCCC(C)=O | 21 |
| C/C=C\c1cc(=O)oc2c(CCC)c(OCc3ccc(C(=O)O)cc3OC)ccc12 | 23 |
| CCCNc1c(C(C)=O)ccc(OCc2ccc(C(=O)O)cc2OC)c1CCC | 61 |
| C/C=C/c1cc(=O)oc2c(CCC)c(OCc3ccc(C(=O)O)cc3OC)ccc12 | 21 |
| CCCc1c(N(Cc2ccc(C(=O)O)cc2OC)C(=O)c2ccccc2)ccc(C(C)=O)c1O | 12 |
| CC/N=C(/NCC)NCCCC[C@@H](NC(=O)[C@H](Cc1ccc(O)cc1)NC(=O)[C@H](CO)NC(=O)[C@@H](Cc1c[nH]c2ccccc12)NC(=O)[C@@H](Cc1ccc(Cl)cc1)NC(=O)[C@@H](Cc1ccc(Cl)cc1)NC(C)=O)C(=O)N[C@@H](CC(C)C)C(=O)N[C@@H](CCCN=C(N)N)C(=O)N1CCC[C@H]1C(=O)N[C@H](C)C(N)=O | 40 |
| CCCCCCOc1c(C(C)=O)ccc(OCc2ccc(C(=O)O)cc2OC)c1CCC | 22 |
| COc1cc(C(=O)O)ccc1COc1ccc(C(C)=O)c(OCc2ccccc2)c1 | 24 |
| CCCc1c(OCc2ccc(C(=O)O)cc2OC)ccc(C(C)=O)c1OCc1ccc(OC)cc1 | 25 |
| C=CCc1c(OCc2ccc(C(=O)O)cc2OC)ccc(C(C)=O)c1O | 100 |

Species on record: Cavia porcellus
Assay: Inhibition of the leukotriene D4 (LTD4)-induced contraction of guinea pig tracheal spirals at 10 uM concentration
Type: functional
Details: Trachea
Outline: as §1

| SMILES | inhibition at 10 µM [%] |
| --- | --- |
| CCCc1c(OCc2ccc(C(=O)NO)cc2OC)ccc(C(C)=O)c1O | 65 |
| CCCc1c(OCc2cc(Br)c(C(=O)O)cc2OC)ccc(C(C)=O)c1O | 43 |
| CCCc1c(OCc2ccc(/C=C/c3nn[nH]n3)cc2)ccc(C(C)=O)c1O | 44 |
| CCCc1c(OCc2cccc(NS(C)(=O)=O)c2)ccc(C(C)=O)c1O | 26 |
| COc1cc(C(=O)O)ccc1COc1ccc(C(C)=O)c(O)c1C | 73 |
| CCCc1c(OCc2ccc(OCCCc3nnn[nH]3)cc2)ccc(C(C)=O)c1O | 56 |
| CCCCCCNc1cc(OCc2ccc(C(=O)O)cc2OC)ccc1C(C)=O | 11 |
| CCCc1c(OCc2ccc(C(=O)O)cc2OC)ccc(C(=O)N2CCCC2)c1O | 37 |
| CCCc1c(OCCCCSCCC(=O)O)ccc(C(C)=O)c1O | 74 |
| CCCc1cc(C(C)=O)ccc1OCc1ccc(C(=O)O)cc1OC | 67 |
| CCCc1c(OCc2ccc(C(=O)O)cc2OC)ccc(C(=O)Nc2ccccc2)c1O | 25 |
| CCCc1c(OCCCCCC(=O)O)ccc(C(C)=O)c1O | 52 |
| CCCc1c(OCc2ccc(C(=O)O)cc2OCC)ccc(C(C)=O)c1O | 83 |
| CCCc1c(OCc2ccc(C(=O)O)cc2)ccc(C(=O)C(F)(F)F)c1O | 36 |
| CCCc1c(OCCCCC(=O)O)ccc(C(C)=O)c1O | 18 |
| CCCc1cc(C(C)O)ccc1OCc1ccc(C(=O)O)cc1OC (configuration not stated) | 44 |
| CCCc1c(OCc2ccc(C(=O)OC)cc2OCCCn2cnnn2)ccc(C(C)=O)c1O | 75 |
| CCCc1c(OCCCCSCC(=O)O)ccc(C(C)=O)c1O | 75 |
| CCCc1ccccc1OCc1ccc(C(=O)O)cc1OC | 25 |
| CCCc1c(OCC(O)CSCC(=O)O)ccc(C(C)=O)c1O (configuration not stated) | 19 |
| CCCc1c(OCc2cccc(N)c2)ccc(C(C)=O)c1O | 39 |
| CCCc1c(OCc2ccc(C(=O)O)cc2OC)ccc2c(=O)ccoc12 | 44 |
| CCCc1c(OCc2ccc(C(=O)O)cc2[N+](=O)[O-])ccc(C(C)=O)c1O | 93 |
| CCCc1c(OC(c2ccccc2)c2ccc(C(=O)O)cc2)ccc(C(C)=O)c1O (configuration not stated) | 16 |
| CCCc1c(OCC(=O)c2ccc(C(=O)O)cc2)ccc(C(C)=O)c1O | 66 |
| CCCc1c(OCCCS(=O)(=O)CC(=O)O)ccc(C(C)=O)c1O | 34 |
| CCCc1c(OCc2ccc(C(=O)NS(C)(=O)=O)cc2OC)ccc(C(C)=O)c1O | 97 |
| CCCc1c(OCCCSCCC(=O)O)ccc(C(C)=O)c1O | 50 |
| CCCc1c(OCc2ccc(C(=O)O)cc2)ccc(C(C)=O)c1O | 100 |

What follows are molecules tested on Cavia porcellus (assay: Compound (50 mg/kg, intraperitoneally) was tested in spontaneously breathing, conscious guinea pigs challenged with aerosolized LTD4 (60-min pretreatment)). Details: not given.
Type: functional

| SMILES | Protection [%] |
| --- | --- |
| COc1cc(C(=O)O)ccc1COc1ccc(C(C)=O)c(O)c1C | 17 |
| CCCc1c(OCc2ccc(C(=O)O)cc2OC)ccc(C(=O)NC)c1O | 33 |

The molecules below were run against T1, Cysteinyl leukotriene receptor 1 (Cavia porcellus) (UniProt Q2NNR5) (assay: Dissociation constant (KB) […] was evaluated in vitro in isolated guinea pig tracheal strips). Details: not given.
T1 sequence (whole entry): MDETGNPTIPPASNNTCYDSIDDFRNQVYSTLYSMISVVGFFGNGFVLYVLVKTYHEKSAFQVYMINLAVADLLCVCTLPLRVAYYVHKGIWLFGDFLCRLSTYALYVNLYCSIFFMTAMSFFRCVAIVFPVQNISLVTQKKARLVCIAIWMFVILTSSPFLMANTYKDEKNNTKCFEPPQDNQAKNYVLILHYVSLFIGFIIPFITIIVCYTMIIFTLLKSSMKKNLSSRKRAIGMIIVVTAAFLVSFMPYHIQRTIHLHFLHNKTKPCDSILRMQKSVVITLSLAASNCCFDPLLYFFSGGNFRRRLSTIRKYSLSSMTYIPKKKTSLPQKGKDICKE

| Kb [nM] | SMILES |
| --- | --- |
| 850 | COc1cc(C(=O)O)ccc1COc1ccc(C(C)=O)c(O)c1C |

Species on record: Cavia porcellus
Assay: Percent inhibition of the leukotriene E4 (LTE4)-induced contraction of guinea pig tracheal spirals at 10 uM concentration; NS means data was not statistically significant.
Type: functional
Details: Trachea
Outline: as §1

| SMILES | inhibition |
| --- | --- |
| CCCc1c(OCc2cccc(NS(=O)(=O)c3ccccc3)c2)ccc(C(C)=O)c1O | Not statistically significant |
| CCCc1c(OCc2ccc(C(=O)O)cc2OC)ccc(C(C)=O)c1NC(C)=O | Not statistically significant |
| CCCc1c(OCc2ccc(C(=O)O)cc2OC)cc2oc(-c3ccccc3)cc(=O)c2c1O | Not statistically significant |
| CCCCOC(=O)c1ccc(OCc2ccc(C(=O)O)cc2OC)c(CCC)c1O | Not statistically significant |
| COc1cc(C(=O)O)ccc1CNc1ccc(C(C)=O)c(O)c1 | Not statistically significant |
| CCCc1c(OCc2ccc(C(=O)NS(=O)(=O)c3ccccc3)cc2OC)ccc(C(C)=O)c1O | Not statistically significant |
| CCCN(C(=O)c1ccc(C(=O)O)cc1)c1ccc(C(C)=O)c(O)c1 | Not statistically significant |
| C=CCc1c(OCc2ccc(C(=O)O)cc2OC)cc2oc(-c3ccccc3)cc(=O)c2c1O | Not statistically significant |
| CCCc1c(OCc2ccc(C(=O)O)cc2OC)ccc2c1C(=O)c1ccccc1-2 | Not statistically significant |
| CCCc1cc2c(cc1OCc1ccc(C(=O)O)cc1OC)C(=O)c1ccccc1-2 | Not statistically significant |
| CCCc1c(O)cccc1OCc1ccc(C(=O)O)cc1OC | Not statistically significant |
| CCCc1c(OCc2ccc(C(=O)O)cc2OC)ccc(-c2ccc3ccccc3n2)c1O | Not statistically significant |
| CCCCCCOc1cc(OCc2ccc(C(=O)O)cc2OC)ccc1C(C)=O | Not statistically significant |
| CCCc1c(OCc2ccc(/C=C/C(=O)Nc3nn[nH]n3)cc2)ccc(C(C)=O)c1O | Not statistically significant |
| CCCc1c(OCc2ccc(C(=O)O)cc2OC)ccc(C(C)=O)c1NC(=O)c1ccccc1 | Not statistically significant |
| COc1cc(C(=O)O)ccc1COc1cc(O)c2c(=O)ccn(C)c2c1 | Not statistically significant |

Species on record: Cavia porcellus
Assay: Percent inhibition of the leukotriene D4 (LTD4)-induced contraction of guinea pig tracheal spirals at 4 uM concentration
Type: functional
Details: Trachea
Outline: as §1

| SMILES | inhibition at 4 µM [%] |
| --- | --- |
| COc1cc(C(=O)O)ccc1COc1ccc(C(C)=O)c(O)c1C | 33 |
| CCCc1c(OCc2ccc(/C=C/C(=O)O)c(OC)c2)ccc(C(C)=O)c1O | 66 |
| CCCc1c(OCc2ccc(C(=O)O)cc2[N+](=O)[O-])ccc(C(C)=O)c1O | 57 |
| CCCc1c(OCc2ccc(C(=O)O)cc2)ccc(C(C)=O)c1O | 36 |
| CCCc1c(OCc2ccc(OC)c(/C=C/C(=O)O)c2)ccc(C(C)=O)c1O | 63 |

Species on record: Cavia porcellus
Assay: Percent inhibition of the leukotriene E4 (LTE4)-induced contraction of guinea pig tracheal spirals at 1 uM concentration
Details: Trachea

| SMILES | inhibition at 1 µM [%] |
| --- | --- |
| CCCc1c(OCc2ccc(NC(=O)c3ccccc3C(=O)O)cc2)ccc(C(C)=O)c1O | 49 |
